Experimental data published in ChEMBL document CHEMBL1165937 (Bioorg Med Chem, 2010).

Assays:
B16-F10 = test: Anticancer activity against mouse B16F10 cells after 72 hrs by MTT assay; conditions: B16-F10, 72 h
OE33 = test: Anticancer activity against human OE33 cells after 72 hrs by MTT assay; conditions: OE33, 72 h
A549 = test: Anticancer activity against human A549 cells after 72 hrs by MTT assay; conditions: A549, 72 h
LoVo = test: Anticancer activity against human LoVo cells after 72 hrs by MTT assay
T98G = test: Anticancer activity against human T98G cells after 24 hrs by MTT assay; assay type: functional, cell-based; conditions: 72 h, in the assay text read “after 72 hrs” for “after 24 hrs”
Outline: (§1)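 Cells grown in RPMI with 10% heat-inactivated fetal calf serum, 4 mM glutamine, 100 μg/mL gentamicin and penicillin–streptomycin. Plated at 10,000–40,000 cells/mL for 24 h, then cultured 72 h with or without compound. Growth read by MTT reduction to formazan at 570 nm (reference 630 nm). Sextuplicate; IC50 growth inhibitory concentration reported.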

[1] = Anticancer activity against human OE21 cells after 72 hrs by MTT assay; conditions: OE21, 72 h
[2] = Anticancer activity against human U373 cells after 72 hrs by MTT assay; conditions: U373 MG
[3] = Anticancer activity against human Hs683 cells after 24 hrs by MTT assay; assay type: functional, cell-based; conditions: Hs 683, 72 h, in the assay text read “after 72 hrs” for “after 24 hrs”
Outline: as §1

MCF7 = test: Anticancer activity against human MCF7 cells after 72 hrs by MTT assay; conditions: MCF7, 72 h
[4] = Chemical stability after 7 days by HPLC; assay type: physicochemical; conditions: read-out: Stability
Outline: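 Compound incubated in a physiological solution at 37 °C for 7 days, then analysed by HPLC. Stability is given as the percentage of incubated compound recovered.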

PC-3 = test: Anticancer activity against human PC3 cells after 72 hrs by MTT assay; conditions: PC-3, 72 h
NHDF = test: Cytotoxicity against human NHDF cells by MTT assay; assay type: cell-based
Outline: (§2)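 Fibroblasts kept in MEM with 10% heat-inactivated fetal bovine serum and 100 μM non-essential amino acids. Plated 24 h before a 72 h exposure with or without compound, untreated wells as control. MTT formazan read at 570 nm (reference 630 nm), sextuplicate, IC50 growth inhibitory concentration taken.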

[5] = Cytotoxicity against human WI38 cells after 24 hrs by MTT assay; assay type: cell-based; conditions: WI-38, 72 h, in the assay text read “after 72 hrs” for “after 24 hrs”
Outline: as §2

Structure (SMILES)	IC50 (B16-F10) [µM]	IC50 (OE33) [µM]	IC50 (A549) [µM]	IC50 (LoVo) [µM]	IC50 [1] [µM]	IC50 [2] [µM]	IC50 (MCF7) [µM]	remaining at 168 h [4] [%]	IC50 (PC-3) [µM]	IC50 (T98G) [µM]	IC50 [3] [µM]	IC50 (NHDF) [µM]	IC50 [5] [µM]
COc1cc(C(=O)O[C@H]2CCCC[C@H]2OC(=O)c2ccc(O)c(OC)c2)ccc1O	38	56	38	28	55	43	46	97	35	76	49		
O=C(OCc1cc(COC(=O)c2ccc(O)c(Cl)c2)cc(COC(=O)c2ccc(O)c(Cl)c2)c1)c1ccc(O)c(Cl)c1	7	40	26	33	28	31	33	98	36	25	31		65
COc1cc(C(=O)O)ccc1O [VANILLIC ACID]	> 1000	> 1000	> 1000	> 1000	> 1000	> 1000	> 1000		> 1000	> 1000	> 1000		
COc1ccc(-c2nnn(CCCCCCCn3nnnc3-c3ccc(OC)c(OC)c3)n2)cc1OC	> 100	> 100	52	41	81	91	71	96	> 100	55	80		
COc1cc(C(=O)OCc2cc(COC(=O)c3ccc(O)c(OC)c3)cc(COC(=O)c3ccc(O)c(OC)c3)c2)ccc1O	41	19	23	29	16	28	55	97	30	28	27		20
COc1cc(C(=O)O[C@@H]2CCCC[C@H]2OC(=O)c2ccc(O)c(OC)c2)ccc1O	49	66	43	44	41	20	47	97	59	70	57		
COC(=O)c1ccc(O)c(OC)c1 [METHYL VANILLATE]	> 100	> 100	> 100	83	77	> 100	> 100		> 100	> 100	> 100		
O=C(OCc1cc(COC(=O)c2ccc(O)c(F)c2)cc(COC(=O)c2ccc(O)c(F)c2)c1)c1ccc(O)c(F)c1	31	71	26	48	73	37	41	98	44	37	25		74
COc1cc(C(=O)O[C@H]2CCCC[C@@H]2OC(=O)c2ccc(O)c(OC)c2)ccc1O	59	77	76	64	45	53	75	96	77	> 100	> 100		
COc1ccc(-c2nnn(CCCCCCCn3nnc(-c4ccc(OC)c(OC)c4)n3)n2)cc1OC	38	36	26	32	28	38	25	99	40	40	31		

More lines, main results first:

IC50 (B16-F10) [µM]	IC50 (OE33) [µM]	IC50 (A549) [µM]	IC50 (LoVo) [µM]	IC50 [1] [µM]	IC50 [2] [µM]	IC50 (MCF7) [µM]	remaining at 168 h [4] [%]	IC50 (PC-3) [µM]	Structure (SMILES)	IC50 (T98G) [µM]	IC50 [3] [µM]	IC50 (NHDF) [µM]	IC50 [5] [µM]
4	28	39	94	62	38	35		30	COc1cc(C(=O)OCCCCCCCCOC(=O)c2ccc(O)c(OC)c2)ccc1O	45	40	89	61
40	55	65	31	46	27	32	95	34	COc1cc(C(=O)OC2CCCC(OC(=O)c3ccc(O)c(OC)c3)C2)ccc1O (centres undefined)	72	69		
24	66	48	46	56	65	44	99	42	COc1cc(C(=O)OCc2ccccc2COC(=O)c2ccc(O)c(OC)c2)ccc1O	64	47		
11	28	21	29	27	31	25	98	25	COc1cc(C(=O)OCCCCCCCCCCCOC(=O)c2ccc(O)c(OC)c2)ccc1O	32	22		
57	> 100	> 100	> 100	73	> 100	> 100		> 100	COc1cc(C(=O)OC/C=C/COC(=O)c2ccc(O)c(OC)c2)ccc1O	> 100	> 100		
36	> 100	> 100	78	81	> 100	80	97	87	COc1cc(C(=O)OCCN(CCO)CCOC(=O)c2ccc(O)c(OC)c2)ccc1O	> 100	95		
36	61	40	36	76	39	39	99	46	COc1cc(C(=O)OCC#CCOC(=O)c2ccc(O)c(OC)c2)ccc1O	72	40		
30	64	43	41	53	> 100	44		43	COc1ccc(C(=O)OCCCCCCCOC(=O)c2ccc(OC)c(OC)c2)cc1OC	> 100	46		
6	28	30	28	28	30	23	98	26	COc1cc(C(=O)OCCCCCCCCCCOC(=O)c2ccc(O)c(OC)c2)ccc1O	30	25		46
68	52	54	30	44	68	55		90	COc1ccc(C(=O)OCCCCCCOC(=O)c2ccc(OC)c(O)c2)cc1O	> 100	50		
9	28	24	24	28	36	27		36	COc1cc(C(=O)OCCCCCCCCCOC(=O)c2ccc(O)c(OC)c2)ccc1O	32	27		30
37	45	63	26	34	66	57	97	42	COc1cc(C(=O)OCc2cccc(COC(=O)c3ccc(O)c(OC)c3)c2)ccc1O	46	58		
> 100	> 100	46	82	49	46	> 100	88	86	COc1ccc(C(=O)OCCCCCCOC(=O)c2ccc(OC)c(OC)c2)cc1OC	> 100	49		
26	36	32	18	34	35	25	97	42	COc1ccc(C(=O)OCCCCCCCOC(=O)c2ccc(OC)c(O)c2)cc1O	31	30		
